Columns and labels:
[1] = system: MRC-5 cells (noncancerous lung fibroblast); experiment: Cytotoxicity assay; format: cell-based; settings: Homo sapiens, MRC5, 96 h, read-out: GI50, MRC-5
In short: (§1)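 Adherent cells grown in MEM GlutaMAX with 10 % FBS, 1 % penicillin/streptomycin and 1 % non-essential amino acids at 37 °C, 5 % CO₂, passaged with TrypLE. Cells were plated at 0.125×10⁵ cells mL⁻¹ and test compound in DMSO was added after 4 h ([…], 0.5 % v/v DMSO). After 96 h, CellTiter-Glo luminescence was read and viability expressed relative to the DMSO control. Each condition was run at least three times, with two technical replicates per plate.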

[2] = system: A549 cells (cisplatin-resistant non-small-cell lung carcinoma); experiment: Cytotoxicity assay; format: cell-based, human; settings: for GI50: Homo sapiens, A549, 96 h, read-out: GI50, A549
In short: as §1

[3] = system: T98G cells (multidrug-resistant glioblastoma); experiment: Cytotoxicity assay; format: cell-based; settings: Homo sapiens, 96 h, read-out: GI50, T98G
In short: as §1

[4] = system: 25TAG (5′-FAM, 3′-TAMRA) (DNA, G4) TAGGGTTAGGGTTAGGGTTAGGGTT; experiment: fluorescence melting; settings: 100 mM KCl; 10 mM LiAsO2Me2, pH 7.2; 0.4 μM compound, 0.2 μM DNA
[5] = system: 25TAG (G4-DNA, hybrid-2, variant of human telomeric sequence); experiment: Fluorescence-melting experiments; format: binding; settings: pure ligand 0.4 μM, DNA 0.2 μM
In short: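 FAM/TAMRA-labelled oligonucleotides were annealed (95 °C, 5 min) at 0.23 μM in target-specific buffer. Final concentrations were 0.2 μM DNA and 1 μM ligand; as-synthesized mixtures were diluted in buffer without further treatment, and pure ligands were run at 0.1–1.0 μM. Melting used a 0.5 °C min⁻¹ ramp with FAM-channel fluorescence. Tm came from first-derivative peaks, and ΔTm was the difference of means from three experiments. ΔTm detection tops out at 36 °C (96 °C).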

**Q.** For `C[n+]1cccc2cc(C=NNC(=O)c3ccc4ccc5ccc(C(=O)NN=Cc6ccc7c(ccc[n+]7C)c6)nc5c4n3)ccc21.[I-].[I-]` [3Ef], which GI50 [1] is on record?
**A.** The GI50 was 26.7 ± 2.4 µM.

**Q.** What about the GI50 [2] of the same compound?
**A.** The GI50 was 0.4 ± 0.06 µM.

**Q.** And the “selectivity index, A549 with respect to MRC-5 cells” value ([2]; ratio of GI50 values, 96 h)?
**A.** Its value is ~67.

**Q.** And the GI50 [3]?
**A.** Its GI50 is 11.2 ± 1.4 µM.

**Q.** For `C[n+]1cc(NC(=O)c2ccc3ccc4ccc(C(=O)Nc5cc6ccccc6[n+](C)c5)nc4c3n2)cc2ccccc21`, which ΔT m [4] is on record?
**A.** Its ΔT m is > 30 °C.

**Q.** What does the source list for `O=C(NN=Cc1ccc(C[n+]2ccccc2)cc1)c1ccc2ccc3ccc(C(=O)NN=Cc4ccc(C[n+]5ccccc5)cc4)nc3c2n1.[Br-].[Br-]` [3Ei]?
**A.** GI50 [1]: 59.1 ± 5.5 µM; GI50 [2]: 3.2 ± 0.6 µM; ΔTm, 25TAG, pure ligands [5]: > 30 °C; GI50 [3]: 29.7 ± 2 µM

Reference: paper PMC10099395 (Chemistry (Weinheim an Der Bergstrasse, Germany), 2022)
